# Source: paper PMC4704638 (Brazilian Journal of Microbiology, 2015)
# System: Streptomyces canarius L-glutaminase
# Assay: ammonia release, Lineweaver-Burk plot
# Assay type: biochemical
# Details: read-out: Km (mmol ^-1); 10-100 mM substrate
# Method in brief: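 Purified enzyme (ammonium sulphate 50-80% cut, dialysis, DEAE-cellulose; 132.2 U/mg protein) in potassium phosphate buffer pH 8 with L-glutamine, L-asparagine or L-aspartic acid, each separately at 10-100 mM, under standard assay conditions. Deaminating activity read as liberated NH3, expressed as µmol per min per mg protein. Km and Vmax from Lineweaver-Burk fit of 1/S versus 1/activity.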
row,Km,Structure (SMILES)
1,137 µM,NC(=O)C[C@H](N)C(=O)O [L-asparagine]
2,5380 µM,N[C@@H](CC(=O)O)C(=O)O [L-aspartic acid]
3,129 µM,NC(=O)CC[C@H](N)C(=O)O [L-glutamine]
